Results taken from article PMC6038876 (Drug Design, Development and Therapy, 2018).
Values after ≈ are worked out from the molar mass of the structure shown. One block for each molecule: values may come before it.

Tests used:
[1] = In vitro dissolution study; type: physicochemical
Procedure, shortened: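 USP type II (paddle) apparatus at 37°C and 50 rpm, with 900 mL of SGF (pH 1.2) or SIF (pH 6.8). Samples were taken at 5, 15, 30, 45, 60, 90 and 120 min, with media replaced, then passed through a 0.45 µm filter and diluted with mobile phase as needed. They were quantified by HPLC-UV at 240 nm (water:methanol:acetic acid 100:100:1, 1 mL/min). Release data were fitted to zero-order, first-order, Higuchi, Hixson–Crowell and Korsmeyer–Peppas models. f1 and f2 were calculated comparing the unformulated and formulated drug profiles.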

[2] = Solubility of EDR, PM and NEF in simulated body fluids and water
P-glycoprotein (Pgp) = conditions: cited from earlier work
[3] = cited from earlier work
[4] = pH 8–10; cited from earlier work
UGT enzymes = conditions: cited from earlier work
[5] = Kinetic solubility study of SNMSDs and EDR in SIF pH 6.8; type: physicochemical
[6] = system: glucuronidation of EDR in rat liver microsomes; assay: Microsomal incubation assay of EDR glucuronidation; type: in vitro ADME; conditions: SOL 1%
[7] = Miscibility study: solubility of EDR in polymeric carrier solutions; conditions: 10% (w/v) polymer in water
[8] = dissolution profiles in SGF vs SIF

- release kinetic model followed ([1]; SGF): Hixson–Crowell
- release kinetics: First order ([1]; SGF): 0.834
- release kinetics: Higuchi matrix ([1]; SGF): 0.8501
- release kinetics: Hixson–Crowell ([1]; SGF): 0.9216
- release kinetics: Korsmeyer–Peppas ([1]; SGF): 0.8636
- release kinetics: Zero order ([1]; SGF): 0.6077
- release / dissolution in SGF ([1]; SGF (pH 1.2), within 15 min): 100%
- release kinetic model followed ([1]; SIF): Korsmeyer–Peppas
- release kinetics: First order ([1]; SIF): 0.9609
- release kinetics: Higuchi matrix ([1]; SIF): 0.97
- release kinetics: Hixson–Crowell ([1]; SIF): 0.9718
- release kinetics: Korsmeyer–Peppas ([1]; SIF): 0.9895
- release kinetics: Zero order ([1]; SIF): 0.7947
- release mechanism ([1]; SIF): anomalous transport (non-Fickian)
- release in SIF ([1]; SIF (pH 6.8), in 120 min): 85%
- f1 value (dissimilarity factor) [1, 8]: 26
- f2 value (similarity factor) [1, 8]: 14
- dissolution ([1]; within 15 min in the 900 mL of dissolution media): 100%
- solubility in SGF (pH 1.2) compared to solubility in water ([2]; SGF pH 1.2): 4.46 fold
- solubility in SIF compared to solubility in water ([2]; SIF pH 6.8 and 7.4): insignificant difference
- solubility [5]: 2290 ± 320 µg/mL (≈ 13.1 mM)
Molecule: CC1=NN(c2ccccc2)C(=O)C1 [EDR, 3-methyl-1-phenyl-2-pyrazolin-5-one]
- substrate of P-glycoprotein (Pgp) (P-glycoprotein (Pgp)): substrate
- solubility in SGF [3]: 8260 ± 1420 µg/mL (≈ 47.4 mM)
- degradation at alkaline conditions [4]: dramatic degradation
- substrate of UGT enzymes (UGT enzymes): substrate

- inhibitory effect on glucuronidation of EDR [6]: 37.56%
Molecule: CC1(C)C2CCC1(C)C(O)C2 (stereo not drawn) [borneol]

- improvement in the aqueous solubility of EDR [7]: 3.49 fold
Molecule: hydroxypropyl-β-cyclodextrin [HP-β-CD]
